The text below walks through data of ChEMBL document CHEMBL1145590, “Discovery and initial SAR of arylsulfonylpiperazine inhibitors of 11beta-hydroxysteroid dehydrogenase type 1 (11beta-HSD1)” (Bioorg Med Chem Lett, 2008).

The target in data set [1] is 11-beta-hydroxysteroid dehydrogenase 1 (Mus musculus, UniProt P50172). The data set is described as follows: Inhibition of mouse recombinant 11beta-HSD1 assessed as conversion of [3H]cortisone to [3H]cortisol by SPA assay.
Data set [2] concerns the target T1, 11-beta-hydroxysteroid dehydrogenase 1 (Homo sapiens, UniProt P28845).
Data set [3] addresses T1, 11-beta-hydroxysteroid dehydrogenase 1. The source holds these as a separate data set.
Data set [4] is described as follows: Metabolic stability in human liver microsomes after 10 mins. Type of data set: ADME, Microsome. As to conditions: read-out: Stability. The essentials: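 Test compound incubated with human liver microsomes. Percent parent remaining measured at 10 min.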
For orientation: Liver microsomes are vesicles of endoplasmic reticulum, rich in cytochrome P450 enzymes.

Data set [5] can be described thus: Clearance in rat. The format is ADME, organism-based. The settings on record: in vivo.
Data set [6] is described as follows: Oral bioavailability in rat. The format is ADME, organism-based. As to conditions: in vivo.
Data set [7] concerns the target T2, 11-beta-hydroxysteroid dehydrogenase type 2 (Homo sapiens, UniProt P80365).
T2 sequence (P80365 whole entry): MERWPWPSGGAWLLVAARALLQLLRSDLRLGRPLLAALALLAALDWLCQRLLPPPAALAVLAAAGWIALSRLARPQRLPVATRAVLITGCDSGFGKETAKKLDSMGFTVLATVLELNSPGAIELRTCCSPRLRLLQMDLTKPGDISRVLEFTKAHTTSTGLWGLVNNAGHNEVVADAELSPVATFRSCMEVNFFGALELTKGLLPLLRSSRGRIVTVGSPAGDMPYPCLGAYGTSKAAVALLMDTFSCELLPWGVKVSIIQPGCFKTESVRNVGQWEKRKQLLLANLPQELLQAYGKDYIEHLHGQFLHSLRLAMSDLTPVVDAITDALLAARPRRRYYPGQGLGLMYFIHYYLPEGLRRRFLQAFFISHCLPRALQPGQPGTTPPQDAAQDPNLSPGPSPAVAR
The data set is described as follows: Inhibition of 11beta-HSD2.

Bounds are passed on as bounds.

Chain of 11-beta-hydroxysteroid dehydrogenase 1 (Mus musculus, UniProt P50172) (P50172 whole entry): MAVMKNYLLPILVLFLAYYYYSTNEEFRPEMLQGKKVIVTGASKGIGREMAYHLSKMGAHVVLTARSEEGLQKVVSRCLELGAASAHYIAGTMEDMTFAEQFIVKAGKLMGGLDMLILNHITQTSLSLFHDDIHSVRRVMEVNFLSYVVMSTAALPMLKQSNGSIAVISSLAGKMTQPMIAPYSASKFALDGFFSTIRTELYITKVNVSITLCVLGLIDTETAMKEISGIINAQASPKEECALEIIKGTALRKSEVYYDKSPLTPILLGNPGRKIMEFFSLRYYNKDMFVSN
T1 sequence (P28845 whole entry): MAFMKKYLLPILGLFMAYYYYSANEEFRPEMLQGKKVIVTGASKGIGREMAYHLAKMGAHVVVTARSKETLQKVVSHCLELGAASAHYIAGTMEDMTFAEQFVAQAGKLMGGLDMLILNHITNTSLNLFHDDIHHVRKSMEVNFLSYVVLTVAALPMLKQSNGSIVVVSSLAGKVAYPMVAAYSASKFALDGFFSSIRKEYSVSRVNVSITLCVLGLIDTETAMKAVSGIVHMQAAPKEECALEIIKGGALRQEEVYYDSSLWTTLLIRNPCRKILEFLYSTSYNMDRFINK

As a reminder, the IC50 is the concentration at which inhibition is half-maximal. `FC(F)(F)c1cccnc1N1CCN(Cc2ccccc2)CC1`: the IC50 is over 1000 nM in data set [1], 550 nM in data set [2] and 1930 nM in data set [3].

What is called clearance is the rate of elimination divided by the concentration. Low values mean a low capacity for elimination, high ones a high capacity for elimination. The term bioavailability denotes dose-corrected exposure relative to a reference, in per cent. High values mean much systemic uptake, low ones little systemic uptake. Take `CC(C)(C)c1ccc(S(=O)(=O)N2CCN(c3ccc([N+](=O)[O-])cc3)CC2)cc1`: the IC50 in data set [1] came to 161 nM; in data set [2], 10 nM; in data set [3], 247 nM. Besides, the remaining at 10 min in data set [4] is 90%. The same compound showed a clearance in data set [5] of 16.7 mL/min/kg. In data set [6], this compound had a bioavailability of 7%.

For the compound `Cc1ccc(S(=O)(=O)N2CCN(c3ncccc3C(F)(F)F)CC2)cc1`, the IC50 was 32 nM in data set [1], over 10000 nM in data set [7], 16 nM in data set [2] and 461 nM in data set [3].

Turning to `CCc1ccc(S(=O)(=O)N2CCN(c3ncccc3C(F)(F)F)CC2)cc1`, the IC50 is 53 nM in data set [1], 18 nM in data set [2] and 510 nM in data set [3].

Consider `O=S(=O)(c1ccc2ccccc2c1)N1CCN(c2ncccc2C(F)(F)F)CC1`, for which, in data set [1], the IC50 turned out to be 11 nM.

As to `O=[N+]([O-])c1ccc(S(=O)(=O)N2CCN(c3ncccc3C(F)(F)F)CC2)cc1`, the IC50 came out at 311 nM in data set [1], 37 nM in data set [2] and 922 nM in data set [3].

Regarding `O=S(=O)(c1cccc(C(F)(F)F)c1)N1CCN(c2ncccc2C(F)(F)F)CC1`, the IC50 in data set [1] was 53 nM; in data set [2], 64 nM; in data set [3], over 1000 nM.

On to `CC(C)(C)c1ccc(S(=O)(=O)N2CCN(c3ncccc3C(F)(F)F)CC2)cc1`, for which, in data set [4], the remaining at 10 min was 61%.

Take `C[C@H]1CN(c2ncccc2C(F)(F)F)CCN1S(=O)(=O)c1ccc(C(C)(C)C)cc1`: the figures for the IC50 in data set [1], in data set [2] and in data set [3] were 17 nM, 9 nM and 569 nM, respectively.

On to `O=C(c1ccccc1)N1CCN(c2ncccc2C(F)(F)F)CC1`, for which the figures for the IC50 in data set [1], in data set [2] and in data set [3] were over 1000 nM, 262 nM and over 1000 nM, respectively.

`CCC1CN(c2ncccc2C(F)(F)F)CCN1S(=O)(=O)c1ccc(C(C)(C)C)cc1` (stereo not given): the results for the IC50 in data set [1], in data set [2] and in data set [3] were 6 nM, 17 nM and over 1000 nM, respectively.

Regarding `CC1CN(c2ncccc2C(F)(F)F)CCN1S(=O)(=O)c1ccc(C(C)(C)C)cc1` (stereo not given), the 50% inhibitory concentration (IC50) in data set [1] was 4 nM; in data set [2], 9 nM; in data set [3] it was 632 nM.

For the compound `O=S(=O)(c1ccccc1)N1CCN(c2ncccc2C(F)(F)F)CC1`, the IC50 came out at 122 nM in data set [1], 45 nM in data set [2] and 724 nM in data set [3].

For `O=S(=O)(c1cccc2ccccc12)N1CCN(c2ncccc2C(F)(F)F)CC1`, the IC50 was found to be 80 nM in data set [1], 13 nM in data set [2] and 329 nM in data set [3].

In the case of `Cc1ccc(S(=O)(=O)N2CCN(c3ccccn3)CC2)cc1`, the IC50 in data set [1], in data set [2] and in data set [3] was over 1000 nM throughout.

With `Cc1ccc(S(=O)(=O)N2CCN(c3ncccc3C)CC2)cc1`, the figures for the IC50 in data set [1], in data set [2] and in data set [3] were 240 nM, 152 nM and over 1000 nM, respectively.

On to `Cc1ccc(S(=O)(=O)N2CCN(c3ncccc3Cl)CC2)cc1`, for which the IC50 in data set [1] was 146 nM; in data set [2], 117 nM; in data set [3], over 1000 nM.

`Cc1ccc(S(=O)(=O)N2CCN(c3ncccc3C#N)CC2)cc1`: the figures for the IC50 in data set [2] and in data set [3] were 628 nM and over 1000 nM, respectively.

For the compound `CC(C)(C)c1ccc(S(=O)(=O)N2CCN(c3ccccc3F)CC2)cc1`, the values for the IC50 in data set [1], in data set [2] and in data set [3] were 98 nM, 106 nM and over 1000 nM, respectively.

For `COc1ccc(S(=O)(=O)N2CCN(c3ncccc3C(F)(F)F)CC2)cc1`, the IC50 was 32 nM in data set [1], 19 nM in data set [2] and 456 nM in data set [3].

On to `N#Cc1ccc(S(=O)(=O)N2CCN(c3ncccc3C(F)(F)F)CC2)cc1`, for which the IC50 turned out to be 546 nM in data set [1], 50 nM in data set [2] and 978 nM in data set [3].

Consider `C[C@@H]1CN(c2ncccc2C(F)(F)F)CCN1S(=O)(=O)c1ccc(C(C)(C)C)cc1`, for which the IC50 in data set [1] is 4 nM; in data set [2] it was 11 nM; in data set [3] it was 762 nM.
